UPR XBP1 act: activators of adaptive XBP1 UPR arm, primary screen, cell-based, CHO-XBP1 luciferase reporter, luminescence, uHTS | IRE1-XBP1 UPR activation; percent of tunicamycin response, DMSO as zero | activation, % at 20 µM | actives 0.33% (n = 330,000);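 active = versus positive control, 20 µM dose yields 30% or more activation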;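 note: 100% = tunicamycin at 10 µg/mL and 0% = DMSO only wells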
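Material: IRE1-XBP1 luciferase reporter CHO line / Quantity: one thousand reporter cells per well / Buffer or medium: F12 with 10% serum / Compound: 20 µM single concentration, DMSO 1% / Times: 6 h treatment, 37 °C / Detection: Steady-Glo luciferase glow luminescence, 10 min after reagent addition / Benchmarks: tunicamycin high, DMSO low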
A1 inh: caspase 3/7 activation in MEF A1-2A-BIM cells, primary screen, A1 inhibitor project, cell-based, luminescence, HTS | Caspase-Glo 3/7 luminescence, 3 h; percent of clofoctol response, vehicle zero | caspase activation, % (concentration not given with the values) | actives 0.066% (n = 330,000);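 active = over half of replicate activation scores above 10%, or exactly half above 10 with the replicate mean above 10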
UPR CHOP act: activators of apoptotic CHOP UPR arm, primary screen, cell-based, CHO-CHOP luciferase reporter, luminescence, uHTS | actives 0.34% (n = 330,000) | activation, % at 10 µM | UPR activation; percent of tunicamycin response over DMSO baseline | AID 449763, 2010;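 active = at 10 µM dose, activation of 40% or more, normalized to positive control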;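 note: 100% = tunicamycin at 10 µg/mL and 0% = DMSO alone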
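measured by = luciferase luminescence | assay system = CHO-CHOP cells, stable luciferase reporter of PERK-eIF2a-CHOP signalling | amount = 500 reporter cells seeded per well | timing = 6 h compound exposure at 37 °C after overnight seeding | controls = positive tunicamycin 10 µg/mL, negative DMSO alone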
CHOP inh: inhibitors of CHOP promoter induction, primary screen, cell-based, unfolded protein response, luciferase reporter | CHO-K1 CHOP-promoter luciferase, tunicamycin-induced, 15-18 h | actives 3.8% (n = 220,000) | inhibition, % at 10 µM | AID 2732, 2010;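 active = compounds that reduced the stress-induced luciferase reporter signal by more than about 70% of percent inhibition, limit read from the data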;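 note: 0% = tunicamycin plus vehicle and 100% = wells without tunicamycin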
* = called active by the depositor; / = not tested or not shown. The entries come from a sample that favours hits as a whole.

SMILES	UPR XBP1 act	A1 inh	UPR CHOP act	CHOP inh
O=C1NN(c2ccccc2)C(=O)/C1=C/c1ccc(-c2ccc(Cl)c(C(=O)O)c2)o1	/	/	/	25
COc1ccc(/C=C2\SC(=O)N(CC(=O)NCCC(C)C)C2=O)cc1OC	-4	0	1	2
CC(C)(C)n1nnnc1C(c1ccc(C(F)(F)F)cc1)N(Cc1ccc(F)cc1)Cc1ccco1 (configuration not stated)	5	0	5	82*
COC(=O)CSc1nnc(-c2sc3ccccc3c2Cl)o1	-3	0	-6	70*
CCCC[C@H]1COCCS(=O)(=O)N1Cc1ccc(Br)cc1	5	-1	-2	/
Cc1ccc2nc(NC(=O)C(NS(=O)(=O)c3cccc4nsnc34)C(C)C)sc2c1 (configuration not stated)	-2	-1	0	70
COc1ccc(-c2nnc(SCC(=O)N3CCCC3)o2)c(OC)c1	13	1	3	/
CSc1ccccc1NC(=O)COc1ccc(Cl)cc1	2	0	9	77*
O=C(O)C1CC(=O)N(CCc2ccccc2)C1 (configuration not stated)	-3	0	-1	3
O=C1C(C=Nc2ccc(F)cc2)=C(O)c2ccccc21	-8	0	-4	46
CCOC(=O)c1cnc2ccc(OCC)cc2c1NCc1ccccc1OC	0	0	2	82*
CCOC(=O)Cc1csc(Nc2ccc(Cl)cc2)n1	3	0	2	-16
COc1ccc(S(=O)(=O)Nc2c(C)ccc3nsnc23)cc1OC	-5	-1	-3	-10
CC(C)CNC(=O)CSc1nnc(-c2ccccn2)n1Cc1ccccc1	-2	0	-3	71*
COc1cccc(Nc2ncnc3ccccc23)c1	-2	-4	4	7
Cc1cc(NC(=O)CCCN2C(=O)/C(=C\c3cccs3)SC2=S)no1	5	0	1	70*
CCOc1cc(/C=C(/C#N)c2nc3ccccc3[nH]2)ccc1Oc1ccc([N+](=O)[O-])cn1	0	0	10	66
Cc1ccc(N(C)S(=O)(=O)c2cccc(C(=O)NC3=NCCS3)c2)cc1	1	0	-2	29
CN(C)C(=O)CCC(=O)N1CCCC(C(=O)c2ccc3c4c(cccc24)CC3)C1 (configuration not stated)	1	1	0	18
CCCCNC(=O)CSc1nc2ccccc2n1S(=O)(=O)c1ccc(Cl)cc1	1	0	2	75*
Cc1ccc(S(=O)(=O)NNC2CC(=O)N(c3ccc(Br)cc3)C2=O)cc1 (configuration not stated)	0	0	-2	73*
O=C(CCN1C(=O)/C(=C/c2ccccc2Cl)SC1=S)Nc1ccccc1C(=O)O	-3	-3	-1	/
COc1cc(NC(=O)Cn2ncc(Cl)c(Cl)c2=O)c(C)cc1[N+](=O)[O-]	/	/	/	109*
O=C(Nc1cnccn1)Nc1ccc(Cl)cc1Cl	4	-1	2	78*
CCCCN(C(=O)c1ccc(S(=O)(=O)N(C)C)cc1)c1nc2ccccc2s1	-3	0	2	71*
SMILES	UPR XBP1 act	A1 inh	UPR CHOP act	CHOP inh
Cc1nc(N/N=C/c2ccccn2)sc1C	/	-10	/	86*
Cc1nn(-c2ccc(C(=O)Nc3nnc(C4CC4)s3)cc2)c(C)c1Cl	-3	0	3	73*
c1ccc(Cc2nn3c(Cn4nnc5ccccc54)nnc3s2)cc1	0	21*	2	-2
CCc1ccc2[nH]c(=O)c(CN(Cc3ccc4c(c3)OCO4)Cc3nnnn3C3CCCC3)cc2c1	10	0	0	82*
C=CCSc1nnc2n(CCc3ccccc3)c(=O)c3c4c(sc3n12)COC(C)(C)C4	-3	0	1	71*
Cc1nn(C(C)C(=O)O)c(C)c1[N+](=O)[O-] (configuration not stated)	4	0	-2	15
Cc1cccc2cc(C#N)c(NCCNC(=O)NC3CCCCC3)nc12	0	-1	1	72*
Cc1cc(C)nc(Sc2ccc(C=O)cc2[N+](=O)[O-])n1	-3	1	-1	-15
CC(=O)Nc1ccc(N/C=C(\C=O)c2nc3ccccc3o2)cc1	-3	0	1	-24
CCn1c(CCCOc2ccc(Cl)cc2Cl)nnc1SCC(=O)Nc1cc(F)ccc1C	0	0	10	84*
O=C1Nc2ccc(Cl)cc2[C@@](C#CC2CC2)(C(F)(F)F)O1	-5	0	0	102*
C/C(=N\NC(=O)COc1ccc(C(C)(C)C)cc1)c1ccc2c(c1)OCCO2	-2	0	2	52
Cc1ccc(C(C)C)c(OCC(=O)NN=C2CCCCCCC2)c1	-1	-1	1	83*
Cc1cc(C(=O)NC(C)c2ccc3c(c2)OCO3)cs1 (configuration not stated)	1	0	0	74*
O=[N+]([O-])/C=C/c1cn(Cc2ccc(F)cc2)c2ccccc12	-3	0	9	93*
CCc1ccc(C2CC(c3ccco3)=NN2S(C)(=O)=O)cc1 (configuration not stated)	-7	-6	-2	73*
O=C(NC(=S)Nc1ccc(NC(=O)c2cccs2)cc1)c1ccco1	0	0	3	19
CC(C)Oc1cccc(C(=O)N/N=C/c2coc3ccccc3c2=O)c1	-1	0	2	/
Cc1ccc(S(=O)(=O)N(C)C)cc1NC(=S)NCCc1ccccn1	-3	1	0	21
O=C(Nc1ccc(Cl)cc1)C1CCC(=O)N1Cc1ccccc1Cl (configuration not stated)	-2	0	2	39
O=C(O)c1ccccc1C(=O)Nc1ccc(Oc2cccc3ccccc23)cc1	/	/	/	78*
Cc1ccc(NC(=S)N(CCN(C)C)Cc2cccs2)c(C)c1	-2	0	1	6
COC(=O)c1ccc(NC(=O)C(=O)N2CCCC2)cc1	0	-1	3	-12
CC(/C=C/C=C/c1ccccc1)=N/NC(=O)CNc1ccc(C)cc1	-3	-1	4	82*
O=C(Nc1ccccc1Cc1ccccc1)c1ccncc1	-3	0	1	/
SMILES	UPR XBP1 act	A1 inh	UPR CHOP act	CHOP inh
Cc1ccc(S(=O)(=O)NCc2nc3nc(C)cc(C)n3n2)c(C)c1	-3	0	0	/
CC(=O)Nc1ccc(S(=O)(=O)NCc2ccc(C)cc2)cc1	0	-2	-1	76*
CCOc1ccc(NC(=O)COC(=O)C2(C)CC2(Cl)Cl)c([N+](=O)[O-])c1 (configuration not stated)	-1	0	2	97*
Cc1ccc(N(CCCCN2C(=O)c3ccccc3C2=O)C(=O)c2cccs2)cc1	-3	0	-2	27
Cn1c(-c2cnn(-c3ccccc3)c2N)n[nH]c1=S	5	-2	-1	-22
O=C(N/N=C\C=C\c1ccco1)c1cc(-c2ccc3ccccc3c2)n[nH]1	5	0	5	80*
COCCN(C(=O)CSc1nnc(C)n1Cc1ccccc1)c1c(N)n(Cc2ccccc2)c(=O)[nH]c1=O	-3	0	-1	-2
